# Tests used:
# Liver [1] = assay: Biodistribution in Sprague-Dawley rat liver assessed per gram of tissue at 1 MBq, iv after 0.5 hrs; format: ADME, organism-based; conditions: in vivo
# Outline: (§1)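 Male SD rats aged 8-10 weeks got 1 MBq [18F]tracer by tail vein in 0.1 mL. Groups of n = 4 were killed (CO2, then cervical fracture) at 0.25, 0.5, 1 and 4 h. Organs were weighed and gamma counted against a diluted standard of the injectate. Results are %ID per gram wet tissue, mean with standard deviation.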
# Heart [2] = assay: Biodistribution in Sprague-Dawley rat heart assessed per gram of tissue at 1 MBq, iv after 0.5 hrs; format: ADME, organism-based; conditions: in vivo; outline: as §1
# Spleen [3] = assay: Biodistribution in Sprague-Dawley rat spleen assessed per gram of tissue at 1 MBq, iv after 1 hr; format: ADME, organism-based; conditions: in vivo; outline: as §1
# Spleen [4] = assay: Biodistribution in Sprague-Dawley rat spleen assessed per gram of tissue at 1 MBq, iv after 0.5 hrs; format: ADME, organism-based; conditions: in vivo; outline: as §1
# [5] = Ratio of drug level in olfactory bulb to blood in Sprague-Dawley rat at 1 MBq, iv; format: ADME
# Outline: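 Same rat biodistribution as above: 1 MBq iv by tail vein, n = 4 per time point, 0.25-4 h, gamma counting as %ID/g. Ratio is the olfactory bulb radioactivity concentration divided by the blood concentration at each time.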
# Adrenal [6] = assay: Biodistribution in Sprague-Dawley rat adrenals assessed per gram of tissue at 1 MBq, iv after 0.25 hrs; format: ADME, organism-based, Adrenal tissue; conditions: in vivo; outline: as §1
# Adrenal [7] = assay: Biodistribution in Sprague-Dawley rat adrenals assessed per gram of tissue at 1 MBq, iv after 4 hrs; format: ADME, organism-based, Adrenal tissue; conditions: in vivo; outline: as §1
# [8] = Metabolic stability in Sprague-Dawley rat frontal cortex assessed as drug remaining at 30 MBq after 0.25 hrs by Radio-HPLC analysis; format: ADME, tissue-based; conditions: read-out: Stability
# Outline: (§2)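 Rats received 30 MBq tracer and were sampled at 0.25, 0.5, 1 and 4 h. Plasma was diluted with water containing unlabeled carrier and KF and injected directly. Frontal cortex or olfactory bulb was sonicated in acetonitrile/water 1:1 with carrier and KF, centrifuged, and the supernatant diluted. Radio-HPLC used a precolumn switched to C18 with a CH3CN/0.05 M sodium acetate pH 5.5 gradient. Result is % parent remaining.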
# [9] = Biodistribution in Sprague-Dawley rat testis assessed per gram of tissue at 1 MBq, iv after 1 hr; format: ADME, organism-based; conditions: in vivo; outline: as §1
# [10] = Metabolic stability in Sprague-Dawley rat frontal cortex assessed as drug remaining at 30 MBq after 4 hrs by Radio-HPLC analysis; format: ADME, tissue-based; conditions: read-out: Stability; outline: as §2
# Heart [11] = assay: Biodistribution in Sprague-Dawley rat heart assessed per gram of tissue at 1 MBq, iv after 4 hrs; format: ADME, organism-based; conditions: in vivo; outline: as §1
# Lung [12] = assay: Biodistribution in Sprague-Dawley rat lungs assessed per gram of tissue at 1 MBq, iv after 1 hr; format: ADME, organism-based; conditions: in vivo; outline: as §1
# Femur [13] = assay: Biodistribution in Sprague-Dawley rat femur at 1 MBq, iv after 4 hrs; format: ADME, organism-based; conditions: in vivo; outline: as §1
# [14] = Biodistribution in Sprague-Dawley rat testis assessed per gram of tissue at 1 MBq, iv after 0.25 hrs; format: ADME, organism-based; conditions: in vivo; outline: as §1
# Liver [15] = assay: Biodistribution in Sprague-Dawley rat liver assessed per gram of tissue at 1 MBq, iv after 1 hr; format: ADME, organism-based; conditions: in vivo; outline: as §1
# [16] = Metabolic stability in Sprague-Dawley rat olfactory bulb assessed as drug remaining at 30 MBq after 4 hrs by Radio-HPLC analysis; format: ADME, tissue-based; conditions: read-out: Stability; outline: as §2
# Blood = assay: Biodistribution in Sprague-Dawley rat blood at 1 MBq, iv after 1 hr; format: ADME, organism-based; conditions: in vivo
# Outline: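 Male SD rats, 8-10 weeks old, given 1 MBq [18F]radiotracer by tail-vein injection in 0.1 mL. Groups of 4 killed (CO2, then cervical fracture) at 0.25, 0.5, 1 and 4 h post-injection. Tissues weighed and gamma-counted against a diluted standard of the injected solution. Activity expressed as %ID per gram wet tissue.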
# Kidney [17] = assay: Biodistribution in Sprague-Dawley rat kidney assessed per gram of tissue at 1 MBq, iv after 0.25 hrs; format: ADME, organism-based; conditions: in vivo; outline: as §1
# [18] = Biodistribution in Sprague-Dawley rat testis assessed per gram of tissue at 1 MBq, iv after 0.5 hrs; format: ADME, organism-based; conditions: in vivo; outline: as §1
# Spleen [19] = assay: Biodistribution in Sprague-Dawley rat spleen assessed per gram of tissue at 1 MBq, iv after 0.25 hrs; format: ADME, organism-based; conditions: in vivo; outline: as §1
# Liver [20] = assay: Biodistribution in Sprague-Dawley rat liver assessed per gram of tissue at 1 MBq, iv after 4 hrs; format: ADME, organism-based; conditions: in vivo; outline: as §1
# Lung [21] = assay: Biodistribution in Sprague-Dawley rat lungs assessed per gram of tissue at 1 MBq, iv after 4 hrs; format: ADME, organism-based; conditions: in vivo; outline: as §1
# Lung [22] = assay: Biodistribution in Sprague-Dawley rat lungs assessed per gram of tissue at 1 MBq, iv after 0.25 hrs; format: ADME, organism-based; conditions: in vivo; outline: as §1
# Heart [23] = assay: Biodistribution in Sprague-Dawley rat heart assessed per gram of tissue at 1 MBq, iv after 1 hr; format: ADME, organism-based; conditions: in vivo; outline: as §1
# [24] = Biodistribution in Sprague-Dawley rat testis assessed per gram of tissue at 1 MBq, iv after 4 hrs; format: ADME, organism-based; conditions: in vivo; outline: as §1
# Spleen [25] = assay: Biodistribution in Sprague-Dawley rat spleen assessed per gram of tissue at 1 MBq, iv after 4 hrs; format: ADME, organism-based; conditions: in vivo; outline: as §1
# [26] = Metabolic stability in Sprague-Dawley rat plasma assessed as drug remaining at 30 MBq after 4 hrs by Radio-HPLC analysis; format: ADME, cell-free; conditions: read-out: Stability; outline: as §2
# [27] = Metabolic stability in Sprague-Dawley rat olfactory bulb assessed as drug remaining at 30 MBq after 0.25 hrs by Radio-HPLC analysis; format: ADME, tissue-based; conditions: read-out: Stability; outline: as §2
# Heart [28] = assay: Biodistribution in Sprague-Dawley rat heart assessed per gram of tissue at 1 MBq, iv after 0.25 hrs; format: ADME, organism-based; conditions: in vivo; outline: as §1
# Adrenal [29] = assay: Biodistribution in Sprague-Dawley rat adrenals assessed per gram of tissue at 1 MBq, iv after 1 hr; format: ADME, organism-based, Adrenal tissue; conditions: in vivo; outline: as §1
# Kidney [30] = assay: Biodistribution in Sprague-Dawley rat kidney assessed per gram of tissue at 1 MBq, iv after 0.5 hrs; format: ADME, organism-based; conditions: in vivo; outline: as §1
# Kidney [31] = assay: Biodistribution in Sprague-Dawley rat kidney assessed per gram of tissue at 1 MBq, iv after 1 hr; format: ADME, organism-based; conditions: in vivo; outline: as §1
# Femur [32] = assay: Biodistribution in Sprague-Dawley rat femur at 1 MBq, iv after 0.25 hrs; format: ADME, organism-based; conditions: in vivo; outline: as §1
# Kidney [33] = assay: Biodistribution in Sprague-Dawley rat kidney assessed per gram of tissue at 1 MBq, iv after 4 hrs; format: ADME, organism-based; conditions: in vivo; outline: as §1
# Liver [34] = assay: Biodistribution in Sprague-Dawley rat liver assessed per gram of tissue at 1 MBq, iv after 0.25 hrs; format: ADME, organism-based; conditions: in vivo; outline: as §1
# Adrenal [35] = assay: Biodistribution in Sprague-Dawley rat adrenals assessed per gram of tissue at 1 MBq, iv after 0.5 hrs; format: ADME, organism-based, Adrenal tissue; conditions: in vivo; outline: as §1
# Lung [36] = assay: Biodistribution in Sprague-Dawley rat lungs assessed per gram of tissue at 1 MBq, iv after 0.5 hrs; format: ADME, organism-based; conditions: in vivo; outline: as §1
smiles,measurement,setting,value
CCN(CC)C(=O)Cc1c(-c2ccc(OCC[18F])cc2)nn2c(C)cc(C)nc12 [DPA-714 F-18],Drug uptake,Liver [1],0.54 %ID
same,Drug uptake,Heart [2],5.6 %ID
same,Drug uptake,Spleen [3],4.5 %ID
same,Drug uptake,Spleen [4],4.7 %ID
same,Kp,[5],2
same,Drug uptake,Adrenal [6],5.6 %ID
same,Drug uptake,Adrenal [7],9.7 %ID
same,remaining at 0.25 h,[8],55%
same,Drug uptake,[9],0.27 %ID
same,remaining at 4 h,[10],10%
same,Drug uptake,Heart [11],4.3 %ID
same,Drug uptake,Lung [12],5.7 %ID
same,Drug uptake,Femur [13],0.7 % ID/g
same,Drug uptake,[14],0.18 %ID
same,Drug uptake,Liver [15],0.4 %ID
same,remaining at 4 h,[16],40%
same,Drug uptake,Blood,0.1 % ID/g
same,Drug uptake,Kidney [17],3.8 %ID
same,Drug uptake,[18],0.21 %ID
same,Drug uptake,Spleen [19],4.6 %ID
same,Drug uptake,Liver [20],0.29 %ID
same,Drug uptake,Lung [21],2.8 %ID
same,Drug uptake,Lung [22],14.6 %ID
same,Drug uptake,Heart [23],6.4 %ID
same,Drug uptake,[24],0.35 %ID
same,Drug uptake,Spleen [25],3.9 %ID
same,remaining at 4 h,[26],< 1%
same,remaining at 0.25 h,[27],80%
same,Drug uptake,Heart [28],5.8 %ID
same,Drug uptake,Adrenal [29],7.8 %ID
same,Drug uptake,Kidney [30],3.6 %ID
same,Drug uptake,Kidney [31],3.5 %ID
same,Drug uptake,Femur [32],0.4 % ID/g
same,Drug uptake,Kidney [33],2.4 %ID
same,Drug uptake,Liver [34],0.63 %ID
same,Drug uptake,Adrenal [35],6.6 %ID
same,Drug uptake,Lung [36],8.8 %ID

# Reference: ChEMBL document CHEMBL1155010, “Synthesis and biological evaluation of substituted [18F]imidazo[1,2-a]pyridines and [18F]pyrazolo[1,5-a]pyrimidines for the study of the peripheral benzodiazepine receptor using positron emission tomography” (J Med Chem, 2008)
